Results as given in ChEMBL document CHEMBL4196128 (ACS Med Chem Lett, 2018).

How the values were obtained:
[1] = test system: COLO 205; test: Antitumor activity against human COLO205 cells xenografted in nude mouse assessed as tumor growth inhibition at 40 mg/kg, po bid measured after 28 days relative to control; format: functional; details: COLO 205, po, 672 h, read-out: TGI
How it was run: (§1)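 Female nude mice carrying Colo-205 human colon tumor xenografts were randomized to oral dosing twice daily at 20, 40 or 60 mg/kg, or to vehicle. After 28 days of treatment, tumor growth inhibition or tumor regression was assessed relative to vehicle control, with P-value testing.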

[2] = Apparent permeability across apical to basolateral side in human Caco2 cells; format: ADME, cell-based; details: Caco-2, read-out: permeability
[3] = Oral bioavailability in Beagle dog at 30 mg/kg; format: ADME, organism-based, Canis lupus familiaris; details: in vivo
How it was run: (§2)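 Oral dosing in male CD1 mice (30 mg/kg, n = 27), Sprague–Dawley rats (10 mg/kg, n = 3), beagle dogs (30 mg/kg, n = 3) and cynomolgus monkeys (10 mg/kg, n = 3). Mean Tmax was read from plasma concentration–time data. Bioavailability was derived from oral AUC(0–∞) compared with intravenous AUC.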

[4] = Protein binding in mouse plasma at 10 uM; format: ADME, cell-free; details: read-out: PPB
[5] = Tmax in CD1 mouse at 30 mg/kg, po; format: ADME, organism-based; details: in vivo; how it was run: as §2
[6] = Apparent permeability across basolateral to apical side in human Caco2 cells; format: ADME, cell-based; details: Caco-2, read-out: permeability
[7] = Oral bioavailability in Sprague-Dawley rat at 10 mg/kg; format: ADME, organism-based; details: in vivo; how it was run: as §2
[8] = Mean residence time in monkey at 1 mg/kg, iv; details: cynomolgus monkey, in vivo
[9] = Tmax in Sprague-Dawley rat at 10 mg/kg, po; format: ADME, organism-based; details: in vivo; how it was run: as §2
[10] = target: T1, Cytochrome P450 2C9 (Homo sapiens, UniProt P11712); test: Inhibition of CYP2C9 (unknown origin) co-incubated with substrate; format: ADME
[11] = test system: Cavia porcellus; test: Cardiotoxicity in telemetered guinea pig assessed as changes in QTc interval at 30 to 100 mg/kg; format: toxicity, organism-based; details: in vivo
How it was run: (§3)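 Telemetered guinea pigs were exposed at 30 and 100 mg/kg. Electrocardiographic PR, QRS and QT/QTc intervals were monitored for changes related to the test article, and exposure was referenced to total Cmax.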

[12] = Clearance in Sprague-Dawley rat at 3 mg/kg, iv; format: ADME, organism-based; details: in vivo
How it was run: (§4)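 The compound was given intravenously as an aqueous solution in 20% hydroxypropyl-β-cyclodextrin. Animals were male CD1 mice (10 mg/kg, n = 30), Sprague–Dawley rats (3 mg/kg, n = 3), beagle dogs (3 mg/kg, n = 3) and cynomolgus monkeys (1 mg/kg, n = 3). Plasma concentration–time data gave mean AUC(0–∞), half-life, mean residence time, clearance and Vd,ss.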

[13] = Half life in CD1 mouse at 10 mg/kg, iv; format: ADME, organism-based; details: in vivo; how it was run: as §4
[14] = Protein binding in Sprague-Dawley rat plasma at 10 uM; format: ADME, cell-free; details: read-out: PPB
[15] = target: T2, hERG (KCNH2) (Homo sapiens, UniProt Q12809); test: Inhibition of human ERG at 10 uM by IonWork assay relative to control
[16] = Volume of distribution at steady state in Sprague-Dawley rat at 3 mg/kg, iv; format: ADME, organism-based; details: in vivo, read-out: Vdss
How it was run: (§5)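 Intravenous dosing in male CD1 mice (10 mg/kg, n = 30), Sprague–Dawley rats (3 mg/kg, n = 3), beagle dogs (3 mg/kg, n = 3) and cynomolgus monkeys (1 mg/kg, n = 3). Vehicle was aqueous 20% hydroxypropyl-β-cyclodextrin. Mean residence time and steady-state volume of distribution were taken from plasma concentration–time profiles as mean parameters.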

[17] = target: T2, hERG (KCNH2); test: Inhibition of human ERG at 1 uM by IonWork assay relative to control
[18] = Oral bioavailability in monkey at 10 mg/kg; details: cynomolgus monkey, in vivo
[19] = target: Caspase (Homo sapiens) (UniProt P49662+P55211+P42574+P51878+P55212+P55210+Q14790+P29466+P42575+Q92851+P31944+Q6UXS9); test: Activation of caspase (unknown origin); format: protein assay
[20] = Mean residence time in Sprague-Dawley rat at 3 mg/kg, iv; format: ADME, organism-based; details: in vivo; how it was run: as §5
[21] = target: T3, Cytochrome P450 2C8 (Homo sapiens, UniProt P10632); test: Inhibition of CYP2C8 (unknown origin) preincubated followed by substrate addition; format: ADME
T3 sequence (P10632 whole entry): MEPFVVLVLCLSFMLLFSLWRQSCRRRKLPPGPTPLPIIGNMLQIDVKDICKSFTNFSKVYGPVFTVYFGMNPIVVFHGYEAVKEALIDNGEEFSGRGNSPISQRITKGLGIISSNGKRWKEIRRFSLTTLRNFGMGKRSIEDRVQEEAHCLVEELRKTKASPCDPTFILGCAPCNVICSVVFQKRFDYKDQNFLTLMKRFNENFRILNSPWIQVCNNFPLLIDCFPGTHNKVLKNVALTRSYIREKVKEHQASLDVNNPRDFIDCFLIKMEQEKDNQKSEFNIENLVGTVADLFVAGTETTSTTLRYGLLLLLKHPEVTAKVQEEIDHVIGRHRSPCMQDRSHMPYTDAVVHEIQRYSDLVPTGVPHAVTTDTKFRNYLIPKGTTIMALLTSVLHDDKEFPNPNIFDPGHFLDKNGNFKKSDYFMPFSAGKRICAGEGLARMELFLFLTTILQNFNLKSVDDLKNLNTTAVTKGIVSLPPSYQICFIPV

[22] = Mean residence time in CD1 mouse at 10 mg/kg, iv; format: ADME, organism-based; details: in vivo; how it was run: as §5
[23] = test system: Cavia porcellus; test: Cardiotoxicity in telemetered guinea pig assessed as changes in PR interval at 30 to 100 mg/kg; format: toxicity, organism-based; details: in vivo; how it was run: as §3
[24] = Protein binding in human plasma at 10 uM; format: ADME, cell-free; details: read-out: PPB
[25] = target: Cytochrome P450 3A4 (Homo sapiens, UniProt P08684); test: Inhibition of CYP3A4 (unknown origin) co-incubated with substrate; format: ADME
[26] = target: Mitogen-activated protein kinase; ERK1/ERK2 (Homo sapiens) (UniProt P27361+P28482); test: Inhibition of ERK1/2 phosphorylation in human A2058 cells at 30 nM after 24 hrs by Western blot analysis relative to control; format: cell-based
How it was run: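 A2058 melanoma cells were treated across a compound dose range. pERK1/2 and pRSK levels were detected by Western blot analysis.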

[27] = test system: COLO 205; test: Antiproliferative activity against human COLO205 cells harboring BRAF V600E/D mutant measured after 4 days; format: functional, cell-based; details: COLO 205, 96 h
[28] = test system: A2058; test: Antiproliferative activity against human A2058 cells harboring BRAF V600E/D mutant measured after 4 days; format: functional, cell-based; details: A2058, 96 h
[29] = target: T3, Cytochrome P450 2C8; test: Inhibition of CYP2C8 (unknown origin) co-incubated with substrate; format: ADME
[30] = test system: COLO 205; test: Antitumor activity against human COLO205 cells xenografted in nude mouse assessed as tumor growth inhibition at 20 mg/kg, po bid measured after 28 days relative to control; format: functional; details: COLO 205, po, 672 h, read-out: TGI; how it was run: as §1
[31] = target: T2, hERG (KCNH2); test: Inhibition of human ERG at 1.5 mg/ml by binding assay relative to control; set-up: dose or concentration left out as unconfirmed
[32] = target: T1, Cytochrome P450 2C9; test: Inhibition of CYP2C9 (unknown origin) preincubated followed by substrate addition; format: ADME
[33] = test system: COLO 205; test: Antitumor activity against human COLO205 cells xenografted in nude mouse assessed as tumor regression at 60 mg/kg, po bid measured after 28 days relative to control; format: functional; how it was run: as §1

T2 sequence (Q12809 whole entry): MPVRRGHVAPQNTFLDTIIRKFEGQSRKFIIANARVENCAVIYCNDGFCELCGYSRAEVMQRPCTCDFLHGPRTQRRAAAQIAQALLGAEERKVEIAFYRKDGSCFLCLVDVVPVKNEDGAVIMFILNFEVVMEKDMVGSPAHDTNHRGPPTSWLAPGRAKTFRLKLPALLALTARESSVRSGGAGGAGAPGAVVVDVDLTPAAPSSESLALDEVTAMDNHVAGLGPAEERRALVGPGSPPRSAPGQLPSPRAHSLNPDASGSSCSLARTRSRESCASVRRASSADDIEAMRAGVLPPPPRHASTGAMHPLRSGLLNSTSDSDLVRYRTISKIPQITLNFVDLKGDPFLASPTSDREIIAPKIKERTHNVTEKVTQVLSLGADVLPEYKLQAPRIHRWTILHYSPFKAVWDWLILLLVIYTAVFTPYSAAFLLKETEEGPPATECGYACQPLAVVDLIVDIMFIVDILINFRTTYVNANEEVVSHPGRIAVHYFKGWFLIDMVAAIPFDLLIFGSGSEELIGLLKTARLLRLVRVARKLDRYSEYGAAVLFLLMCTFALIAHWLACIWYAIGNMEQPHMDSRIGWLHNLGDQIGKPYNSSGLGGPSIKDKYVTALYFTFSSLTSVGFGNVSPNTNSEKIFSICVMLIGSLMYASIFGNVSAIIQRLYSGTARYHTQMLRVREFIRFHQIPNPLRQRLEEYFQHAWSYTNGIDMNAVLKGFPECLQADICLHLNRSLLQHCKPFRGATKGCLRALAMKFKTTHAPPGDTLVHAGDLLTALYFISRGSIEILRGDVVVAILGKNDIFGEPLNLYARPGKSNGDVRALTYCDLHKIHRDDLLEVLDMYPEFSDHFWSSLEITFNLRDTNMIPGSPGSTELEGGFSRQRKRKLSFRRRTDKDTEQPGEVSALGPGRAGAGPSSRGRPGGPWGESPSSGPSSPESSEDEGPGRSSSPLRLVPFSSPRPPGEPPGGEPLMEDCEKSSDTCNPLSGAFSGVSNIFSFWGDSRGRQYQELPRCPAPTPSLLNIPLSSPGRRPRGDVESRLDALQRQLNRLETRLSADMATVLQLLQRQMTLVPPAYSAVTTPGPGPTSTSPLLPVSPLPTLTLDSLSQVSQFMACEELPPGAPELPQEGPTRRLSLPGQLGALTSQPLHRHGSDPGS
T1 sequence (P11712 whole entry): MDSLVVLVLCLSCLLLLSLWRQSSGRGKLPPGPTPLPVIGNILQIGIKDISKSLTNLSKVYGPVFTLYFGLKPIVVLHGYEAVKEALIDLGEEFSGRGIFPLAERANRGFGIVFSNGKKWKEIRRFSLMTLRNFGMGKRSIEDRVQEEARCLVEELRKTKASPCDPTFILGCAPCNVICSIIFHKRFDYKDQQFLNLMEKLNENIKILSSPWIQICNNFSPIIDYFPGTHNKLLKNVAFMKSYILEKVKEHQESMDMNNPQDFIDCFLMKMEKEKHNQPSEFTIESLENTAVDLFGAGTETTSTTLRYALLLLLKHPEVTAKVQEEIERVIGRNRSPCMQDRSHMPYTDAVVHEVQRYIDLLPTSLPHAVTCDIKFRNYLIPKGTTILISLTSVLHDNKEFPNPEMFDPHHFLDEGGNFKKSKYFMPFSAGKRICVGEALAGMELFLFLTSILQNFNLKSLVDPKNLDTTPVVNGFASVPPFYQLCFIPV
Chain of Cytochrome P450 3A4 (P08684 whole entry): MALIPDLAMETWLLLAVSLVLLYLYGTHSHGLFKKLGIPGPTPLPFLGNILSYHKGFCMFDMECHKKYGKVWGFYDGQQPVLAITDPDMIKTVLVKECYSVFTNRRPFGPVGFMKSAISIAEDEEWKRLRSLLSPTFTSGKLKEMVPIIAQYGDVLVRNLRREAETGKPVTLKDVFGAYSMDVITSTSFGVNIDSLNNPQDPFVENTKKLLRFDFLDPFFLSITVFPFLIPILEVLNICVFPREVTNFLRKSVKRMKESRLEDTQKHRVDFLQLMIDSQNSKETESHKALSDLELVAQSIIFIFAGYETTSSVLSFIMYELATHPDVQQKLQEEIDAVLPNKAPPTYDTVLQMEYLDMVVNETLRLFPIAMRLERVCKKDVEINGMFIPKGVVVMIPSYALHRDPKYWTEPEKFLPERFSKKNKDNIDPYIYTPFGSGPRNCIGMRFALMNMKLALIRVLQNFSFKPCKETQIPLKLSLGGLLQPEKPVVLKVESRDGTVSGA
Chain of Mitogen-activated protein kinase; ERK1/ERK2 (Homo sapiens) (P27361 whole entry, looked up): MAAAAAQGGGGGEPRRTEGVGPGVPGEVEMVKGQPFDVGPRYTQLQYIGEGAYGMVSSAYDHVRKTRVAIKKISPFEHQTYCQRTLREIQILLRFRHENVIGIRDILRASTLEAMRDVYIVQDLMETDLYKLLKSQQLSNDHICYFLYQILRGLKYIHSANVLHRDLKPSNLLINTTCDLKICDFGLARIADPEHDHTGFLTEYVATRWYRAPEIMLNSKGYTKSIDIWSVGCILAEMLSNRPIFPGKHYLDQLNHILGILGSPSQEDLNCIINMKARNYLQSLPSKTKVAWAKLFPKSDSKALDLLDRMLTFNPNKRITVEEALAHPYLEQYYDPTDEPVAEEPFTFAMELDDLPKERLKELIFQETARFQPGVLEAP
Chain of Mitogen-activated protein kinase; ERK1/ERK2 (Homo sapiens) (P28482 whole entry, looked up): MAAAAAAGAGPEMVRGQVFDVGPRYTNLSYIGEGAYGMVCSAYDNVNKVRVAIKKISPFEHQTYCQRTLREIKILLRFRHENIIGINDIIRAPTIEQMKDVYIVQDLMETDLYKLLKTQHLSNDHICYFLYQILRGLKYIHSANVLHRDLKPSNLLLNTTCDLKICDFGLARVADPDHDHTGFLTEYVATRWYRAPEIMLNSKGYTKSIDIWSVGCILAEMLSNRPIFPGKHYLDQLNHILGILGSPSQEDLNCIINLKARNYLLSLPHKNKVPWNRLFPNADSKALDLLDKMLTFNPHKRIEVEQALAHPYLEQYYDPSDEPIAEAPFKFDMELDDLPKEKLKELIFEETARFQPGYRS

Papp A→B [2]: 13.4 ×10⁻⁶ cm/s | bioavailability [3]: 23% | fraction unbound at 10 µM [4]: < 0.01 | Tmax [5]: 1 h | Papp B→A [6]: 40 ×10⁻⁶ cm/s | bioavailability [7]: 50% | MRT [8]: 1.9 h | Tmax [9]: 1.7 h | IC50 [10]: > 5 µM | clearance [12]: 1 mL/min/kg | half-life [13]: 1.8 h | fraction unbound at 10 µM [14]: < 0.01 | Vd [16]: 0.1 L/kg | bioavailability [18]: 2% | Activity [19]: 185 nM | MRT [20]: 2.3 h | IC50 [21]: 3.5 µM | MRT [22]: 1.5 h | fraction unbound at 10 µM [24]: < 0.01 | IC50 [25]: > 5 µM | inhibition [26]: 100% | IC50 [27]: 0.023 µM | IC50 [29]: > 5 µM | IC50 [32]: > 5 µM
Compound: CS[C@@]1(C(=O)Nc2ccc3[nH]nc(-c4ccc(OC(C)C)nc4)c3c2)CCN(CC(=O)N2CC=C(c3ccc(-c4ncn(C)n4)cc3)CC2)C1 [MK-8353]
inhibition in vivo at 40 mg/kg [1]: 88% | Activity [11]: Non-Toxic | inhibition at 10 µM [15]: -0.2% | inhibition at 1 µM [17]: -1.7% | Activity [23]: Non-Toxic | IC50 [28]: 0.371 µM | inhibition in vivo at 20 mg/kg [30]: 37% | inhibition [31]: -3.5% | Activity [33]: 40%
